Test results taken from ChEMBL document CHEMBL4004871, “Impact of androstane A- and D-ring inversion on 17β-hydroxysteroid dehydrogenase type 3 inhibitory activity, androgenic effect and metabolic stability” (Bioorg Med Chem, 2017).
pIC50: −log10 of the molar value. The source made the active and inactive calls. The calls are words filed in the database; no cut-off is given here.

Legend:
Androgen receptor [1] = biological target: T1, Androgen receptor (Homo sapiens, UniProt P10275); experiment: Androgenic activity at AR in human LAPC4 cells assessed as cell growth at 1 uM after 3 days by MTS method relative to control; type: cell-based; details: 72 h
T1 sequence (P10275 whole entry): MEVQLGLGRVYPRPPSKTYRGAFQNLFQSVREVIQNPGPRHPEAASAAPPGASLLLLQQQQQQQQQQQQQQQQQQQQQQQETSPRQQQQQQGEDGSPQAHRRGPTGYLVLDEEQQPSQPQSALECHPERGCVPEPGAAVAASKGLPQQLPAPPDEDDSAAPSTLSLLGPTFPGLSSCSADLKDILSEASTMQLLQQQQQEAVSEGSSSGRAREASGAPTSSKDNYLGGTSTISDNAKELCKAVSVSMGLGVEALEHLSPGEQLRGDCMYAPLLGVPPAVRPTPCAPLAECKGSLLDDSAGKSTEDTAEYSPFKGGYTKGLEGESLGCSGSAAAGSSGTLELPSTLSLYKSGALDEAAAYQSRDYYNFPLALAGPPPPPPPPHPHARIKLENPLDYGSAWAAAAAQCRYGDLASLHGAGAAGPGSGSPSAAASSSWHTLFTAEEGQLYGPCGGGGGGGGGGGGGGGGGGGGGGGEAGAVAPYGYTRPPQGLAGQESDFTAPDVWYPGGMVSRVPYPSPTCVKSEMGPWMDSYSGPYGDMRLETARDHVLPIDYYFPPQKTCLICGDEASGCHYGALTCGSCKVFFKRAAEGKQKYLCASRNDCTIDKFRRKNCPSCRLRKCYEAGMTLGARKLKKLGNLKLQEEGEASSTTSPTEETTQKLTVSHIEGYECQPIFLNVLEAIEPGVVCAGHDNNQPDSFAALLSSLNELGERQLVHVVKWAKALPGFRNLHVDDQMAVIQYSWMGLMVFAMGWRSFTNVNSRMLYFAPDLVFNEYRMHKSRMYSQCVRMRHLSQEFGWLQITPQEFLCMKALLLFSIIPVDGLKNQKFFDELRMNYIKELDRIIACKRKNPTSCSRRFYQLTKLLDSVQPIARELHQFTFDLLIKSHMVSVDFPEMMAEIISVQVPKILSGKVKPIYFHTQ
Summary of the method: (§1)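 LAPC-4 (AR+) cells, cultured in RPMI-1640 with FBS, L-glutamine and insulin, were switched to medium with 5% dextran-coated charcoal treated FBS. 10,000 cells/well, triplicate, were pre-incubated 24 h at 37 °C, then given compound diluted from DMSO stock for 3 days; vehicle DMSO controls. Growth read by MTS, expressed as % proliferation minus basal 100%.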

Androgen receptor [2] = biological target: T1, Androgen receptor; experiment: Androgenic activity at AR in human LAPC4 cells assessed as cell growth at 0.1 uM after 3 days by MTS method relative to control; type: cell-based; details: 72 h; summary of the method: as §1
[3] = biological target: T2, 17-beta-hydroxysteroid dehydrogenase type 3 (Homo sapiens, UniProt P37058); experiment: Inhibition of 17-beta-HSD3 (unknown origin) expressed in human LNCaP cells using [14C]-4-androstene-3,17-dione as substrate assessed as reduction of [14C]-testosterone level after 1 hr by TLC method
T2 sequence (P37058 whole entry): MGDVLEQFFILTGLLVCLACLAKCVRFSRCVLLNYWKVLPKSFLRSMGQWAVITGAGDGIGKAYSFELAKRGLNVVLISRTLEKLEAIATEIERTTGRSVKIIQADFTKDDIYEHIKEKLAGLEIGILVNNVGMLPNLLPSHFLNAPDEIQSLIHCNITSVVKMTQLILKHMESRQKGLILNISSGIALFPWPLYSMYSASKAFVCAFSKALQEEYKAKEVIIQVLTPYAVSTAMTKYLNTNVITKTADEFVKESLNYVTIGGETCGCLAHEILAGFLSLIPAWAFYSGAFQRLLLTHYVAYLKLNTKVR

Androgen receptor [4] = biological target: T1, Androgen receptor; experiment: Androgenic activity at AR in human LAPC4 cells assessed as cell growth at 0.5 uM after 3 days by MTS method relative to control; type: cell-based; details: 72 h; summary of the method: as §1
[5] = biological target: T3, 17-beta-hydroxysteroid dehydrogenase type 3 (Homo sapiens) (UniProt P37058); experiment: Inhibition of 17-beta-HSD3 (unknown origin) expressed in human LNCaP cells using [14C]-4-androstene-3,17-dione as substrate assessed as reduction of [14C]-testosterone level at 0.1 to 1 uM after 1 hr by TLC method; type: cell-based
T3 sequence (whole entry): T2 sequence (P37058 whole entry)
Summary of the method: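 LNCaP cells stably transfected with 17β-HSD3, grown in RPMI-1640 with 10% FBS and hygromycin; hygromycin omitted for assay. 10,000 cells/well plated, incubated 2 days, then 15 nM [14C]-4-androstene-3,17-dione added with inhibitor in DMSO (final 0.05%).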

[6] = Metabolic stability in human liver microsomes assessed as parent compound remaining at 10 uM after 1 hr by HPLC-MS analysis; type: ADME, microsome; details: read-out: Stability
Summary of the method: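 Human liver microsomes (40 μg) were incubated with 10 μM substrate for 1 h at 37 °C, with or without 10 mM NADPH, in 50 mM Tris plus 10 mM MgCl₂. MeOH-quenched, centrifuged supernatants from 2 assays pooled for HPLC-MS with UV at 190 nm. % remaining = AUC with NADPH / AUC without NADPH × 100; mean of 4 independent experiments.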

Compound | Activity (Androgen receptor [1]) [%] | Activity (Androgen receptor [2]) [%] | pIC50 [3] | Activity (Androgen receptor [4]) [%] | inhibition [5] | remaining at 1 h, 10 µM [6] [%]
C[C@@H]1CN(S(=O)(=O)c2ccccc2C(F)(F)F)[C@@H](C)CN1C[C@@]1(O)CC[C@@]2(C)[C@@H](CC[C@@H]3[C@@H]2CC[C@]2(C)C(=O)CC[C@@H]32)C1 | 33 | 96 | 6.96 | 48 | – | –
C[C@]12CC[C@@H](O)C[C@@H]1CC[C@@H]1[C@@H]2CC[C@@]2(C)C(=O)CC[C@@H]12 | – | – | – | – | inactive | –
C[C@@H]1CN(S(=O)(=O)c2ccccc2C(F)(F)F)[C@@H](C)CN1C (relative stereo) | – | – | – | – | inactive | –
C[C@@H]1CN(S(=O)(=O)c2ccccc2C(F)(F)F)[C@@H](C)CN1C[C@]1(O)CC[C@@]2(C)[C@H](CC[C@@H]3[C@@H]2CC[C@@]2(C)C(=O)CC[C@@H]32)C1 | 28.2 | 87.2 | 6.82 | 72.3 | – | 16.6
C[C@]12CC[C@H](O)C[C@H]1CC[C@@H]1[C@@H]2CC[C@@]2(C)C(=O)CC[C@@H]12 | – | – | – | – | inactive | –
C[C@@H]1CN(S(=O)(=O)c2ccccc2C(F)(F)F)[C@@H](C)CN1C[C@@]1(O)CC[C@@]2(C)[C@@H](CC[C@@H]3[C@@H]2CC[C@@]2(C)C(=O)CC[C@@H]32)C1 | 51 | 76.3 | 5.96 | 61.6 | – | 29.4
